Data published in ChEMBL document CHEMBL2034823, “Synthesis and antiviral activity of certain second generation methylenecyclopropane nucleosides” (Bioorg Med Chem, 2012).

Columns and labels:
Human gammaherpesvirus 4 = experiment: Antiviral activity against EBV Akata infected in human Akata cells assessed as reduction in viral DNA after 72 hrs by hybridization assay; type: functional, organism-based; settings: human gammaherpesvirus 4, Akata
Outline: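 Akata cells kept in RPMI 1640 with 10% FBS, L-glutamine, penicillin and gentamicin. Latent infection was switched to productive by adding goat anti-human IgG, and cells were seeded into compound dilutions made in growth medium. After 72 h the DNA was denatured and blotted onto nylon membrane. Viral DNA was measured with a digoxigenin-labeled probe plus anti-hapten antibody. EC50 is the concentration halving viral DNA. Duplicate wells.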

Human alphaherpesvirus 2 = experiment: Antiviral activity against HSV-2 infected in human HFF cells assessed as reduction in cytopathic effect after 3 days by crystal violet staining; type: functional, organism-based; settings: Human alphaherpesvirus 2, HFF, 72 h
Outline: (§1)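 Compound diluted over HFF monolayers, then HSV-1 (E-377) or HSV-2 (MS) added at MOI about 0.01 PFU/cell. Held 3 days in humidified 5% CO2. Stained 4 h with 0.1% crystal violet in formalin, rinsed, dried 24 h, and absorbance read at 595 nm. EC50 is 50% CPE reduction. Duplicate wells.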

Human gammaherpesvirus 8 = experiment: Antiviral activity against HHV-8 infected in human BCBL1 cells assessed as reduction in viral DNA after 7 days by qPCR analysis; type: functional, organism-based; settings: Human gammaherpesvirus 8, BCBL1, 168 h
Outline: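 BCBL1 cells kept in RPMI 1640 with 10% FBS, penicillin, gentamycin and L-glutamine. Lytic infection induced with phorbol 12-myristate 13-acetate, then cells added to triplicate compound dilutions. Incubation 7 days at 37 °C in humidified CO2. EC50 is the concentration halving viral DNA accumulation.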

[1] = Cytotoxicity against human HSB2 cells after 7 days by Cell-Titer Glo assay; type: cell-based, CCRF-HSB-2
Outline: (§2)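 Uninfected Akata, BCBL1, HSB-2 or MOLT-3 cells incubated with compound for seven days under the matching antiviral-assay conditions. CellTiter-Glo added and luminescence read. CC50 is the concentration reducing cell number by 50%.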

Human alphaherpesvirus 1 = experiment: Antiviral activity against HSV-1 infected in human HFF cells assessed as reduction in cytopathic effect after 3 days by crystal violet staining; type: functional, organism-based; settings: Human alphaherpesvirus 1, HFF, 72 h; outline: as §1
[2] = Cytotoxicity against human MOLT3 cells after 7 days by Cell-Titer Glo assay; type: cell-based, MOLT-3; outline: as §2
Human alphaherpesvirus 3 = experiment: Antiviral activity against VZV infected in human HFF cells assessed as reduction in cytopathic effect after 7 days by crystal violet staining; type: functional, organism-based; settings: Human alphaherpesvirus 3, HFF, 168 h
Human betaherpesvirus 5 = experiment: Antiviral activity against HCMV infected in human HFF cells assessed as reduction in cytopathic effect after 8 days by plaque reduction assay; type: functional, organism-based; settings: Human betaherpesvirus 5, HFF, 192 h
Outline: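 HFF monolayers seeded 2 days ahead and infected with AD169 at about 30 plaques per well, with 1 h adsorption. Compound was then added in MEM with 2% FBS, L-glutamine, penicillin, gentamycin and pooled human gamma globulin. After 8 days, neutral red stain and plaque counts by stereomicroscope. EC50 interpolated. Duplicate wells.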

[3] = Cytotoxicity against human Akata cells after 7 days by Cell-Titer Glo assay; type: cell-based; outline: as §2
[4] = Cytotoxicity against human BCBL1 cells after 7 days by Cell-Titer Glo assay; type: cell-based; outline: as §2
[5] = Antiviral activity against HHV-6B infected in human Molt3 cells assessed as reduction in viral DNA after 7 days by hybridization assay; type: functional, cell-based, Human herpesvirus 6B; settings: Human betaherpesvirus 6B, MOLT-3, 168 h
Outline: (§3)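 Compound serially diluted in medium. Uninfected HSB-2 cells were infected with HHV-6A (GS)-infected HSB-2 cells, and Molt-3 cells with HHV-6B (Z29)-infected Molt-3 cells. Incubation 7 days at 37 °C. Lysis in 4.5 M NaCl/1.2 M NaOH, then transfer to nylon membrane. Viral DNA quantified by digoxigenin-probe hybridization and EC50 calculated. Duplicate wells.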

[6] = Antiviral activity against HHV-6A infected in human HSB2 cells assessed as reduction in viral DNA after 7 days by hybridization assay; type: functional, cell-based, Human herpesvirus 6A; settings: Human betaherpesvirus 6A, HSB2, 168 h; outline: as §3
[7] = Cytotoxicity against human HFF cells after 3 to 8 days by crystal voilet staining; type: cell-based
Outline: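 Uninfected HFF cells exposed to the same concentrations as in the CPE assays (3 days for HSV, 7 for VZV, […]). Stained with crystal violet. CC50 is the concentration reducing cell number by 50%. Duplicate wells.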

## CCCCCCCCOc1nc(N)nc2c1ncn2/C=C1/CC1(CO)CO
Human gammaherpesvirus 4
  IC50: 13 µM
Human alphaherpesvirus 2
  IC50: > 300 µM
Human gammaherpesvirus 8
  IC50: > 20 µM
[1]
  CC50 at 168 h: > 20 µM
Human alphaherpesvirus 1
  IC50: > 300 µM
[2]
  CC50 at 168 h: > 20 µM
Human alphaherpesvirus 3
  IC50: > 100 µM
Human betaherpesvirus 5
  IC50: 29 µM
[3]
  CC50 at 168 h: > 20 µM
[4]
  CC50 at 168 h: > 20 µM
[5]
  IC50: 11.5 µM
[6]
  IC50: > 20 µM
[7]
  CC50: > 300 µM

## CCCCNc1nc(N)nc2c1ncn2/C=C1/CC1(CO)CO
Human gammaherpesvirus 4
  IC50: > 24 µM
Human alphaherpesvirus 2
  IC50: > 300 µM
Human gammaherpesvirus 8
  IC50: > 20 µM
[1]
  CC50 at 168 h: > 20 µM
Human alphaherpesvirus 1
  IC50: > 300 µM
[2]
  CC50 at 168 h: > 20 µM
Human alphaherpesvirus 3
  IC50: > 300 µM
Human betaherpesvirus 5
  IC50: > 60 µM
[3]
  CC50 at 168 h: > 24 µM
[4]
  CC50 at 168 h: > 20 µM
[5]
  IC50: > 20 µM
[6]
  IC50: > 20 µM
[7]
  CC50: > 300 µM

## CCCOc1nc(N)nc2c1ncn2/C=C1/CC1(CO)CO
Human gammaherpesvirus 4
  IC50: 8.9 µM
Human alphaherpesvirus 2
  IC50: > 300 µM
Human gammaherpesvirus 8
  IC50: 16 µM
[1]
  CC50 at 168 h: > 20 µM
Human alphaherpesvirus 1
  IC50: > 300 µM
[2]
  CC50 at 168 h: > 20 µM
Human alphaherpesvirus 3
  IC50: 2.9 µM
Human betaherpesvirus 5
  IC50: 1.1 µM
[3]
  CC50 at 168 h: > 20 µM
[4]
  CC50 at 168 h: > 20 µM
[5]
  IC50: 6.6 µM
[6]
  IC50: 18 µM
[7]
  CC50: > 300 µM

## COCCOc1nc(N)nc2c1ncn2/C=C1/CC1(CO)CO
Human gammaherpesvirus 4
  IC50: 20 µM
Human alphaherpesvirus 2
  IC50: > 300 µM
Human gammaherpesvirus 8
  IC50: > 20 µM
[1]
  CC50 at 168 h: > 20 µM
Human alphaherpesvirus 1
  IC50: > 300 µM
[2]
  CC50 at 168 h: > 20 µM
Human alphaherpesvirus 3
  IC50: 13.9 µM
Human betaherpesvirus 5
  IC50: 17 µM
[3]
  CC50 at 168 h: > 20 µM
[4]
  CC50 at 168 h: > 20 µM
[5]
  IC50: > 20 µM
[6]
  IC50: > 20 µM
[7]
  CC50: > 300 µM

## CCCNc1nc(N)nc2c1ncn2/C=C1/CC1(CO)CO
Human gammaherpesvirus 4
  IC50: > 24 µM
Human alphaherpesvirus 2
  IC50: > 300 µM
Human gammaherpesvirus 8
  IC50: > 20 µM
[1]
  CC50 at 168 h: > 20 µM
Human alphaherpesvirus 1
  IC50: > 300 µM
Human alphaherpesvirus 3
  IC50: > 300 µM
Human betaherpesvirus 5
  IC50: > 300 µM
[3]
  CC50 at 168 h: > 24 µM
[4]
  CC50 at 168 h: > 20 µM
[6]
  IC50: > 20 µM
[7]
  CC50: > 300 µM

## CCCCCCOc1nc(N)nc2c1ncn2/C=C1/CC1(CO)CO
Human gammaherpesvirus 4
  IC50: 7.3 µM
Human alphaherpesvirus 2
  IC50: > 300 µM
Human gammaherpesvirus 8
  IC50: > 20 µM
[1]
  CC50 at 168 h: > 20 µM
Human alphaherpesvirus 1
  IC50: > 300 µM
[2]
  CC50 at 168 h: > 20 µM
Human betaherpesvirus 5
  IC50: 3.9 µM
[3]
  CC50 at 168 h: > 20 µM
[4]
  CC50 at 168 h: > 20 µM
[5]
  IC50: 9.5 µM
[6]
  IC50: > 20 µM
[7]
  CC50: > 200 µM

## CN(C)c1nc(N)nc2c1ncn2/C=C1/CC1(CO)CO
Human gammaherpesvirus 4
  IC50: > 24 µM
Human alphaherpesvirus 2
  IC50: > 300 µM
Human gammaherpesvirus 8
  IC50: > 20 µM
[1]
  CC50 at 168 h: > 20 µM
Human alphaherpesvirus 1
  IC50: > 300 µM
Human alphaherpesvirus 3
  IC50: 180 µM
Human betaherpesvirus 5
  IC50: > 300 µM
[3]
  CC50 at 168 h: > 24 µM
[4]
  CC50 at 168 h: > 20 µM
[6]
  IC50: > 20 µM
[7]
  CC50: > 300 µM

## CC(C)CNc1nc(N)nc2c1ncn2/C=C1/CC1(CO)CO
Human gammaherpesvirus 4
  IC50: > 24 µM
Human alphaherpesvirus 2
  IC50: > 300 µM
Human gammaherpesvirus 8
  IC50: > 20 µM
[1]
  CC50 at 168 h: > 20 µM
Human alphaherpesvirus 1
  IC50: > 300 µM
Human alphaherpesvirus 3
  IC50: > 300 µM
Human betaherpesvirus 5
  IC50: > 300 µM
[3]
  CC50 at 168 h: > 24 µM
[4]
  CC50 at 168 h: > 20 µM
[6]
  IC50: > 20 µM
[7]
  CC50: > 300 µM

## Nc1nc2c(ncn2COC(CO)CO)c(=O)[nH]1 [GANCICLOVIR]
Human betaherpesvirus 5
  IC50: 2.1 µM
[7]
  CC50: > 300 µM

## CC(C)Nc1nc(N)nc2c1ncn2/C=C1/CC1(CO)CO
Human gammaherpesvirus 4
  IC50: > 24 µM
Human alphaherpesvirus 2
  IC50: > 300 µM
Human gammaherpesvirus 8
  IC50: > 20 µM
[1]
  CC50 at 168 h: > 20 µM
Human alphaherpesvirus 1
  IC50: > 300 µM
Human alphaherpesvirus 3
  IC50: > 300 µM
Human betaherpesvirus 5
  IC50: 160 µM
[3]
  CC50 at 168 h: > 24 µM
[4]
  CC50 at 168 h: > 20 µM
[6]
  IC50: > 20 µM
[7]
  CC50: > 300 µM

## Nc1nc(N2CCOCC2)c2ncn(/C=C3/CC3(CO)CO)c2n1
Human gammaherpesvirus 4
  IC50: > 24 µM
Human alphaherpesvirus 2
  IC50: > 300 µM
Human gammaherpesvirus 8
  IC50: > 20 µM
[1]
  CC50 at 168 h: > 20 µM
Human alphaherpesvirus 1
  IC50: > 300 µM
Human alphaherpesvirus 3
  IC50: > 300 µM
Human betaherpesvirus 5
  IC50: > 300 µM
[3]
  CC50 at 168 h: > 24 µM
[4]
  CC50 at 168 h: > 20 µM
[6]
  IC50: > 20 µM
[7]
  CC50: > 300 µM

## CC(C)CSc1nc(N)nc2c1ncn2/C=C1/CC1(CO)CO
Human gammaherpesvirus 4
  IC50: 2.3 µM
Human alphaherpesvirus 2
  IC50: > 300 µM
Human gammaherpesvirus 8
  IC50: > 20 µM
[1]
  CC50 at 168 h: 60 µM
Human alphaherpesvirus 1
  IC50: > 300 µM
Human alphaherpesvirus 3
  IC50: > 50 µM
Human betaherpesvirus 5
  IC50: 31 µM
[3]
  CC50 at 168 h: > 20 µM
[4]
  CC50 at 168 h: > 20 µM
[6]
  IC50: > 20 µM
[7]
  CC50: > 300 µM

## Nc1nc(N2CCCC2)c2ncn(/C=C3/CC3(CO)CO)c2n1
Human gammaherpesvirus 4
  IC50: > 24 µM
Human alphaherpesvirus 2
  IC50: > 300 µM
Human gammaherpesvirus 8
  IC50: > 20 µM
[1]
  CC50 at 168 h: > 20 µM
Human alphaherpesvirus 1
  IC50: > 300 µM
Human alphaherpesvirus 3
  IC50: > 300 µM
Human betaherpesvirus 5
  IC50: > 300 µM
[3]
  CC50 at 168 h: > 24 µM
[4]
  CC50 at 168 h: > 20 µM
[6]
  IC50: > 20 µM
[7]
  CC50: > 300 µM

## Nc1nc2c(ncn2COCCO)c(=O)[nH]1 [ACYCLOVIR]
Human alphaherpesvirus 2
  IC50: 2.8 µM
Human alphaherpesvirus 1
  IC50: 2.9 µM
[7]
  CC50: > 300 µM

## Nc1nc(NC2CCCCC2)c2ncn(/C=C3/CC3(CO)CO)c2n1
Human gammaherpesvirus 4
  IC50: > 24 µM
Human alphaherpesvirus 2
  IC50: > 300 µM
Human gammaherpesvirus 8
  IC50: > 20 µM
[1]
  CC50 at 168 h: > 20 µM
Human alphaherpesvirus 1
  IC50: > 300 µM
Human alphaherpesvirus 3
  IC50: > 300 µM
Human betaherpesvirus 5
  IC50: > 300 µM
[3]
  CC50 at 168 h: > 24 µM
[4]
  CC50 at 168 h: > 20 µM
[6]
  IC50: > 20 µM
[7]
  CC50: > 300 µM

## Nc1nc(NCc2ccccc2)c2ncn(/C=C3/CC3(CO)CO)c2n1
Human gammaherpesvirus 4
  IC50: > 24 µM
Human alphaherpesvirus 2
  IC50: > 300 µM
[1]
  CC50 at 168 h: > 20 µM
Human alphaherpesvirus 1
  IC50: > 300 µM
[2]
  CC50 at 168 h: > 20 µM
Human alphaherpesvirus 3
  IC50: > 60 µM
Human betaherpesvirus 5
  IC50: > 60 µM
[3]
  CC50 at 168 h: > 24 µM
[4]
  CC50 at 168 h: 19.9 µM
[5]
  IC50: > 20 µM
[6]
  IC50: > 20 µM
[7]
  CC50: > 300 µM
